Calls of active or inactive are those of the source. The rule behind the calls is not given here.

Conditions in all cases: HEK293
Test [1] addresses T1, P2X purinoceptor 3 (Rattus norvegicus) (UniProt P49654).
T1 sequence (whole entry): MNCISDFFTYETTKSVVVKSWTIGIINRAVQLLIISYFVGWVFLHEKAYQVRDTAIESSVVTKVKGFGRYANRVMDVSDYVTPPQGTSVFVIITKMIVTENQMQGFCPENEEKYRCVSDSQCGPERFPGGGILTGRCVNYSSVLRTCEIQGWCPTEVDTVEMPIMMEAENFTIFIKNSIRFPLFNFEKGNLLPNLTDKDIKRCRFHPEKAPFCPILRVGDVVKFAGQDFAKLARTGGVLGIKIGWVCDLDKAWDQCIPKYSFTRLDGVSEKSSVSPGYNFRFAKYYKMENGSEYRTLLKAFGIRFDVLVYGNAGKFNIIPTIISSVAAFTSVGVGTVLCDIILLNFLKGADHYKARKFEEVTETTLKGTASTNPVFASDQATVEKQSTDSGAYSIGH
The test is described as follows: Agonist activity at rat P2X3 receptor expressed in HEK cells assessed as induction of inward current at 100 uM by patch clamp method relative to alpha, beta-meATP. It is filed as functional, cell-based. A digest of the protocol: (§1)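 HEK 293T cells transiently transfected with rat P2X3 (calcium phosphate), recorded 48 h post-transfection by whole-cell patch clamp at -60 mV in HEPES-buffered saline pH 7.4, CsCl pipette. Compound applied at 100 μM by rapid superfusion; inward current compared with averaged control current from ≥3 applications of α,β-meATP 100 μM for 2 s, 5 min apart.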

Test [2] deals with T1, P2X purinoceptor 3 (Rattus norvegicus). The test is described as follows: Antagonist activity at rat P2X3 receptor expressed in HEK cells assessed as inhibition of alpha, beta-meATP-induced inward current at 100 uM by patch clamp method. Further details: scale not given: the % may be the effect or the level left. In kind it is functional, cell-based. The method in brief:
(§2)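 Rat P2X3 subunit plasmid transfected (calcium phosphate) into HEK 293T cells, used 48 h later. Whole-cell clamp at -60 mV, fast superfusion; acyclic nucleotide (100 μM) preapplied 20 s, then α,β-meATP 100 μM for 2 s. Peak inward current expressed as % of control α,β-meATP response; n=7 cells, mean ± SEM, paired t or Mann-Whitney test.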
(In general: In patch-clamp work, channel activity is measured electrically.)

The target is the same in test [3]. The test is described as follows: Activity at rat P2X3 receptor expressed in HEK cells assessed as induction of inward current at 100 uM by patch clamp method. In kind it is cell-based. A digest of the protocol: as §1
Test [4] has the same target. The test is described as follows: Activity at rat P2X3 receptor expressed in HEK cells assessed inhibition of alpha, beta-meATP induced response by patch clamp method. In kind it is cell-based. The method in brief: as §2
Test [5] has the same target. The test is described as follows: Agonist activity at rat P2X3 receptor expressed in HEK cells assessed as induction of alpha, beta-meATP inward current at 100 uM pretreated before alpha, beta-meATP induction by patch clamp method. It is filed as functional, cell-based. The method in brief: as §2
Test [6] shares this target. Put plainly: Activity at rat P2X3 receptor expressed in HEK cells assessed as depression of amplitude current subsequent response to alpha, beta-meATP by patch clamp method relative to control. In kind it is cell-based. The method in brief:
as §2

For the compound `Nc1nc(Cl)nc2c1ncn2CCCCOP(=O)(O)OP(=O)(O)OP(=O)(O)O`, the Activity in test [1] was found to be 30%. For `Nc1nc(N)c2ncn(CCCCOP(=O)(O)O)c2n1`, the Activity in test [2] was 20%. In addition, the outcome in test [1] and in test [3] was inactive. Regarding `Nc1nc(I)nc2c1ncn2CCCCOP(=O)(O)OP(=O)(O)OP(=O)(O)O`, the Activity in test [1] was found to be 60%. Further, the outcome in test [3] and in test [4] was Active.

As to `Nc1nc(OCCc2ccccc2)nc2c1ncn2CCCCOP(=O)(O)OP(=O)(O)OP(=O)(O)O`, the outcome in test [1] was Active. On to `Nc1ncnc2c1ncn2[C@@H]1O[C@H](COP(=O)(O)CP(=O)(O)OP(=O)(O)O)[C@@H](O)[C@H]1O` (single isomer, unassigned), for which the result in test [3] was Active. For the compound `Nc1nc(Cl)nc2c1ncn2CCCCOP(=O)(O)O`, the Activity in test [2] was 20%. Also, the result in test [1] was inactive.

`Nc1nc(N)c2ncn(CCCCOP(=O)(O)OP(=O)(O)O)c2n1`: the result in test [1] and in test [3] was Active. Take `Nc1nc(Cl)nc2c1ncn2CCCCOP(=O)(O)OP(=O)(O)O`: the result in test [1] was Active. On to `CCCCC#Cc1nc(N)c2ncn(CCCCOP(=O)(O)OP(=O)(O)OP(=O)(O)O)c2n1`, for which, in test [1], the Activity came to 38%. Also, the outcome in test [3] and in test [4] was Active. For the compound `Nc1nc(N)c2ncn(CCCCOP(=O)(O)OP(=O)(O)OP(=O)(O)O)c2n1`, the Activity came to 25% in test [1] and 17% in test [5]. The result in test [3] was Active.

In the case of `CCCCC#Cc1nc(N)c2ncn(CCCCOP(=O)(O)O)c2n1`, the Activity in test [2] was determined as 20%. Further, the outcome in test [1] and in test [3] was inactive.

Turning to `Nc1nc(OCCc2ccccc2)nc2c1ncn2CCCCOP(=O)(O)OP(=O)(O)O`, in test [1], the result was Active. `Nc1nc(OCCc2ccccc2)nc2c1ncn2CCCCOP(=O)(O)O`: the Activity in test [2] is 20%. Also, the result in test [1] was inactive. For the compound `Nc1ncnc2c1ncn2CCCCOP(=O)(O)OP(=O)(O)OP(=O)(O)O`, the Activity in test [1] was found to be 36%. Consider `Nc1ncnc2c1ncn2CCCCOP(=O)(O)OP(=O)(O)O`, for which, in test [1], the Activity was found to be 32%. Still for that read-out and setting: in the case of `Nc1ncnc2c1ncn2CCCCOP(=O)(O)O` it was “inactive”. Take `Nc1nc(I)nc2c1ncn2CCCCOP(=O)(O)O`: the Activity in test [2] was determined as 20%; in test [6] it was 80%. The outcome in test [1] and in test [3] was inactive.
